These results are taken from ChEMBL document CHEMBL5150043, “Discovery of Anthranilic Acid Derivatives as Difluoromethylornithine Adjunct Agents That Inhibit Far Upstream Element Binding Protein 1 (FUBP1) Function” (J Med Chem, 2022).

Usually IC50 stands for the concentration needed to halve the response being measured. The EC50 is the concentration giving half of the maximal effect.

Data set [1] concerns L3.6pl. The data set can be described thus: Cytotoxicity against human L3.6pl cells assessed as cell viability measured after 72 hrs by ATPlite assay. It is filed as toxicity, cell-based. Summed up:
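L3.6pl human pancreatic cancer cells in 96-well format were exposed to compound alone for 72 h. Growth was expressed relative to an untreated control. MTC is the highest concentration with relative growth still >90%. […] Data come from two or more experiments, each run in triplicate (n ≥ 6).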
(In general: In ATP-based viability assays light output follows the ATP content of the culture.)

Data set [2] can be described thus: Cytotoxicity against human L3.6pl cells assessed as inhibition of cell growth measured after 72 hrs by ATPlite assay. It is filed as toxicity, cell-based.
Data set [3] concerns CHO-K1. The data set can be described thus: Inhibition of spermidine uptake in chinese hamster CHO-K1 cells assessed as decrease in cell growth by measuring cellular ATP content measured after 48 hrs in presence of DFMO and spermidine by ATPlite assay. The note with it: Cricetulus griseus, CHO-K1, 48 h.
Data set [4] has as its system CHO-K1. Briefly: Cytotoxicity against chinese hamster CHO-K1 cells assessed as decrease in cell viability measured after 48 hrs by ATPlite assay. The note with it: cho-k1, 48 h. It is filed as toxicity, cell-based, Cricetulus griseus. Summed up:
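CHO-K1 cells dosed alone in 384-well format in parallel with Assays 1 and 2; MTC taken as highest concentration giving ≥90% relative growth versus untreated control; typical error ±10% (n = 3).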

Data set [5] is described as follows: Inhibition of spermidine uptake chinese hamster CHO-K1 cells assessed as decrease in cell growth by measuring cellular ATP content measured after 48 hrs in presence of DFMO and spermidine by ATPlite assay. It is filed as functional, cell-based. The note with it: Cricetulus griseus, CHO-K1, 48 h.
Data set [6] has as its system L3.6pl. Briefly: Inhibition of polyamine uptake in human L3.6pl cells assessed as inhibition of Ant44-induced toxicity by measuring cellular ATP content at MTC measured after 72 hrs in presence of Ant44 by ATPlite assay. It is filed as functional. The procedure, abridged:
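L3.6pl cells, Ant44 challenge over 72 h, compound dosed up to its MTC; ECx = percentage effect at the MTC on scale from Ant44-only (50% growth) to untreated (100%); average of ≥2 experiments in triplicate (n ≥ 6).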

Data set [7] in a line: Inhibition of spermidine uptake in human L3.6pl cells assessed as inhibition of cell growth by measuring cellular ATP content at MTC measured after 72 hrs in presence of DFMO and spermidine by ATPlite assay. It is filed as functional. The procedure, abridged:
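L3.6pl cells with DFMO and spermidine over 72 h, compound dosed up to its MTC; ECx = percentage effect at the MTC on scale between DFMO-only (50%) and DFMO + Spd (100%) controls; average of ≥2 experiments in triplicate (n ≥ 6).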

As for `COc1ccc(C(=O)Nc2ccc(N3CCC(c4cccc(C)c4)C3)cc2C(=O)O)cc1` (configuration not stated), the MTC in data set [1] was 25 µM; in data set [4], greater than 40 µM. The IC50 at 72 h in data set [2] turned out to be 39.9 µM. The EC50 in data set [3] and in data set [5] was greater than 40 µM in each case.
Turning to `COc1ccccc1C(=O)Nc1ccc(N2CCN(c3ccccn3)CC2)cc1`, the results for the MTC in data set [1] and in data set [4] were 10 µM and 14 µM, respectively. Further, in data set [2], the IC50 at 72 h is greater than 10 µM. The EC50 in data set [3] and in data set [5] was greater than 40 µM throughout.
For `COc1ccccc1C(=O)Nc1ccc(N2CCN(c3cccc(C)c3C)CC2)cc1C(=O)O`, the MTC in data set [1] worked out at 8 µM; in data set [4], 28 µM. Besides, the IC50 at 72 h in data set [2] came out at 22.9 µM. Further, the values for the EC50 in data set [3] and in data set [5] were 23 µM and 2 µM, respectively.
In the case of `O=C(Nc1ccc(N2CCN(c3ccccn3)CC2)cc1C(=O)O)c1ccco1`, the results for the MTC in data set [1] and in data set [4] were 12 µM and greater than 40 µM, respectively. Moreover, in data set [2], the IC50 at 72 h is greater than 50 µM. The inhibition (INH) in data set [6] amounted to 41%; in data set [7], 31%. Besides, the EC50 in data set [3] and in data set [5] was greater than 40 µM in each case.
On to `COc1ccccc1C(=O)Nc1ccc(N2CCN(Cc3ccccn3)CC2)cc1C(=O)O`, for which the MTC is 10 µM in data set [1] and greater than 40 µM in data set [4]. Besides, the IC50 at 72 h in data set [2] was greater than 100 µM. Further, the EC50 in data set [3] turned out to be 10 µM.
With `COc1ccccc1C(=O)Nc1ccc(N2CCN(Cc3ccccc3)CC2)cc1C(=O)O`, the MTC in data set [1] is 10 µM; in data set [4], greater than 40 µM. In addition, the IC50 at 72 h in data set [2] was greater than 10 µM. Moreover, the EC50 in data set [3] and in data set [5] was greater than 40 µM throughout.
Turning to `Cc1ccccc1CN1CCN(c2ccc(NC(=O)C(C)(C)C)cc2)CC1`, the values for the MTC in data set [1] and in data set [4] were 10 µM and 2 µM, respectively. In addition, in data set [2], the IC50 at 72 h was greater than 10 µM. The “inhibition (INH)” value in data set [6] and in data set [7] was 15% in each case. Also, in data set [3], the EC50 turned out to be 2 µM.
`CCOc1ccccc1N1CCN(c2ccc(NC(=O)c3ccc(OC)cc3)c(C(=O)O)c2)CC1`: the MTC came out at 10 µM in data set [1] and 37 µM in data set [4]. For the same compound, the IC50 at 72 h in data set [2] was greater than 20 µM. Also, the EC50 in data set [3] came out at 20 µM.
Turning to `COc1ccc(C(=O)Nc2ccc(N3CCN(c4ccccc4OC)CC3)cc2C(=O)O)cc1`, the MTC is 6 µM in data set [1] and greater than 40 µM in data set [4]. For the same compound, the 50% inhibitory concentration (IC50) at 72 h in data set [2] is 13.3 µM. Further, the inhibition (INH) in data set [6] was 25%; in data set [7], 8%. Further, the figures for the EC50 in data set [3] and in data set [5] were 26 µM and 9 µM, respectively.
On to `COc1ccccc1C(=O)Nc1ccc(CN2CCN(c3ccccn3)CC2)cc1C(=O)O`, for which the MTC in data set [1] is 10 µM; in data set [4], greater than 40 µM. Also, the IC50 at 72 h in data set [2] was greater than 10 µM. In addition, the EC50 in data set [3] and in data set [5] was greater than 40 µM each time.
In the case of `COc1ccc(C(=O)Nc2ccc(N3CCC(C(N)=O)CC3)cc2C(=O)O)cc1`, the EC50 in data set [3] and in data set [5] was greater than 40 µM in each case. In addition, the MTC in data set [4] was 22 µM.
`COc1ccccc1C(=O)Nc1ccc(N2CCN(CCCc3ccccc3)CC2)cc1C(=O)O`: the figures for the MTC in data set [1] and in data set [4] were 10 µM and greater than 40 µM, respectively. Further, the IC50 at 72 h in data set [2] is greater than 10 µM. Also, the EC50 in data set [3] and in data set [5] was greater than 40 µM in each case.
In the case of `COc1ccc(C(=O)Nc2ccc(N3CCN(c4cc(Cl)ccc4C)CC3)cc2C(=O)O)c(OC)c1`, the MTC in data set [1] was 40 µM; in data set [4], greater than 40 µM. Also, the IC50 at 72 h in data set [2] is 61.6 µM. For the same compound, the EC50 in data set [3] and in data set [5] was greater than 40 µM each time.
With `COc1ccccc1N1CCN(c2ccc(NC(=O)c3ccccc3Cl)c(C(=O)O)c2)CC1`, the concentration giving a half-maximal response (EC50) in data set [3] was found to be 26 µM; in data set [5] it was 16 µM. Besides, the MTC in data set [4] was 36 µM.
Turning to `COc1ccccc1C(=O)Nc1ccc(N2CCN(c3cc(Cl)ccc3C)CC2)cc1C(=O)O`, the values for the MTC in data set [1] and in data set [4] were 7 µM and 19 µM, respectively. Also, the IC50 at 72 h in data set [2] amounted to 29.1 µM. The EC50 turned out to be 21 µM in data set [3] and 2 µM in data set [5].
In the case of `COc1ccc(C(=O)Nc2ccc(N3CCCN(c4ncccn4)CC3)cc2C(=O)O)cc1`, the MTC in data set [1] is 25 µM; in data set [4], greater than 40 µM. Moreover, the IC50 at 72 h in data set [2] was greater than 30 µM. For the same compound, the EC50 in data set [5] stood at 12 µM.
As for `COc1ccccc1N1CCN(c2ccc(NC(=O)c3ccccc3-c3cccs3)cc2C(=O)O)CC1`, the values for the EC50 in data set [3] and in data set [5] were 27 µM and greater than 40 µM, respectively. Moreover, the MTC in data set [4] is greater than 40 µM.
For the compound `COC(=O)c1cc(CN2CCN(c3ccccn3)CC2)ccc1NC(=O)c1ccccc1OC`, the EC50 in data set [3] and in data set [5] was greater than 20 µM each time. Besides, the MTC in data set [4] was greater than 20 µM.
Consider `COc1ccccc1C(=O)Nc1ccc(N2CCN(c3ccccn3)CC2)cc1C(=O)O`, for which the MTC stood at 2 µM in data set [1] and 21 µM in data set [4]. Besides, the IC50 at 72 h in data set [2] was greater than 100 µM. Also, the EC50 in data set [5] amounted to 4 µM.
Regarding `COc1ccccc1C(=O)Nc1ccc(N2CCC(c3ccccc3)CC2)cc1C(=O)O`, the MTC in data set [1] is 9 µM; in data set [4], greater than 40 µM. In addition, the IC50 at 72 h in data set [2] was determined as 46.3 µM. Further, the EC50 in data set [3] turned out to be 21 µM; in data set [5] it was 18 µM.
In the case of `Cc1ccc(CC(=O)Nc2ccc(N3CCN(c4ccccc4Cl)CC3)cc2C(=O)O)cc1`, the EC50 in data set [3] came out at 32 µM; in data set [5], 16 µM. Moreover, the MTC in data set [4] is greater than 40 µM.
The like results for `COC(=O)c1cc(N2CCN(c3cc(Cl)ccc3C)CC2)ccc1NC(=O)c1ccc(OC)cc1` were, in that order, greater than 40 µM, greater than 40 µM and greater than 40 µM.
In the case of `COc1ccccc1C(=O)Nc1ccc(N2CCN(C(=O)c3ccccn3)CC2)cc1C(=O)O`, the MTC in data set [1] was 10 µM; in data set [4], greater than 40 µM. In addition, in data set [2], the IC50 at 72 h is greater than 10 µM. Moreover, the EC50 in data set [3] and in data set [5] was greater than 40 µM each time.
Turning to `COC(=O)c1cc(N2CCN(c3cc(Cl)ccc3C)CC2)ccc1NC(=O)c1ccc(OC)cc1OC`, the EC50 in data set [3] and in data set [5] was greater than 40 µM in each case. Besides, the MTC in data set [4] is greater than 40 µM.
For `COc1ccc(C(=O)Nc2ccc(N3CCN(c4ccc(C(C)=O)cc4)CC3)cc2C(=O)O)cc1`, the EC50 was 21 µM in data set [3] and greater than 40 µM in data set [5]. In data set [4], the MTC worked out at 20 µM.
Regarding `COc1ccc(C(=O)Nc2ccc(N3CCN(c4ccc(OC)cc4)CC3)cc2C(=O)O)cc1`, the EC50 in data set [3] and in data set [5] was greater than 40 µM in each case. The MTC in data set [4] was greater than 40 µM.
`COc1ccc(C(=O)Nc2ccc(N3CCN(c4ccccc4Cl)CC3)cc2C(=O)O)cc1`: the MTC in data set [1] amounted to 90 µM; in data set [4], 28 µM. In addition, the IC50 at 72 h in data set [2] amounted to 125 µM. Further, the values for the inhibition (INH) in data set [6] and in data set [7] were 27% and 2%, respectively. Also, the EC50 in data set [3] came out at 27 µM.
For `CCOC(=O)N1CCN(c2ccc(NC(=O)c3ccc(OC)cc3)c(C(=O)O)c2)CC1`, the EC50 in data set [3] and in data set [5] was greater than 40 µM each time. For the same compound, the MTC in data set [4] amounted to 34 µM.
